Activity data for 38 compounds are collected here from ChEMBL document CHEMBL1125299, “Novel positive inotropic agents: synthesis and biological activities of 6-(3-amino-2-hydroxypropoxy)-2(1H)-quinolinone derivatives” (1992).

Assay [1] is filed under the species Canis familiaris. Briefly: The inotropic effect tested in vitro by using isolated blood-perfused dog heart preparations. Type of assay: functional, Canis lupus familiaris. The gist of the method:
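Isolated dog papillary muscle, blood-perfused by cross-circulation through cannulated arteries from a pentobarbital-anesthetized, heparinized donor dog. Intra-arterial microsyringe injection; developed tension recorded. Activity ratio = amrinone ED50 (half-maximal amrinone response) / test-compound dose producing an equal response.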

Assay [2] is filed under the species Canis familiaris. The assay is described as follows: The chronotropic effect tested in vitro by using isolated blood-perfused dog heart preparations. Type of assay: functional, Canis lupus familiaris. The method in brief:
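Isolated dog sinoatrial node preparation, cross-circulated through cannulated arteries with blood from a pentobarbital-anesthetized, heparinized donor dog. Compounds were given intra-arterially by microsyringe, and sinus rate was recorded. Reported as an activity ratio: amrinone ED50 (dose giving half-maximal amrinone response) divided by the test-compound dose producing the same response.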

Take `CN(Cc1ccc(F)cc1)CC(O)COc1ccc2nc(O)ccc2c1` (stereo unspecified): the Activity in the assay filed under Canis familiaris [1] came to 2.8; in the assay filed under Canis familiaris [2], 0.

With `CCN(CCOc1ccccc1)CC(O)COc1ccc2nc(O)ccc2c1` (stereo unspecified), the Activity is reported as 5.3 in the assay filed under Canis familiaris [1] and 0 in the assay filed under Canis familiaris [2].

For `CCN(CCc1ccccc1)CC(O)COc1ccc2nc(O)ccc2c1` (stereo unspecified), the figures for the Activity in the assay filed under Canis familiaris [1] and in the assay listed under Canis familiaris [2] were 6.9 and 0.8, respectively.

Regarding `Oc1ccc2cc(OCC(O)CNCc3ccccn3)ccc2n1` (stereo unspecified), the figures for the Activity in the assay filed under Canis familiaris [1] and in the assay filed under Canis familiaris [2] were 0.6 and 0, respectively.

With `CN(Cc1ccncc1)CC(O)COc1ccc2nc(O)ccc2c1` (stereo unspecified), the Activity is given as 2.3 in the assay listed under Canis familiaris [1] and 0.1 in the assay listed under Canis familiaris [2].

Consider `Oc1ccc2cc(OCC(O)CNCc3ccc(F)cc3)ccc2n1` (stereo unspecified), for which the Activity worked out at 3.5 in the assay filed under Canis familiaris [1] and 0 in the assay filed under Canis familiaris [2].

Take `Oc1ccc2cc(OCC(O)CNCCCc3ccccc3)ccc2n1` (stereo unspecified): the figures for the Activity in the assay listed under Canis familiaris [1] and in the assay filed under Canis familiaris [2] were 3.6 and 0.4, respectively.

Take `COc1ccc(CNCC(O)COc2ccc3ccc(O)nc3c2)cc1OC` (stereo unspecified): the Activity is 0 in the assay listed under Canis familiaris [1] and -0.2 in the assay listed under Canis familiaris [2].

For `COc1ccc(CNCC(O)COc2cccc3ccc(O)nc23)cc1OC` (stereo unspecified), the Activity in the assay listed under Canis familiaris [1] and in the assay filed under Canis familiaris [2] was 0 in each case.

Turning to `CN(CCCSc1ccccc1)CC(O)COc1ccc2nc(O)ccc2c1` (stereo unspecified), the Activity in the assay filed under Canis familiaris [1] is given as 1.3; in the assay listed under Canis familiaris [2] it was 4.3.

As to `CN(Cc1cccnc1)CC(O)COc1ccc2nc(O)ccc2c1` (stereo unspecified), the values for the Activity in the assay listed under Canis familiaris [1] and in the assay filed under Canis familiaris [2] were 1.7 and 0.3, respectively.

As for `Oc1ccc2cc(OCC(O)CNCc3ccc(Cl)cc3)ccc2n1` (stereo unspecified), the Activity in the assay filed under Canis familiaris [1] is 4.9; in the assay filed under Canis familiaris [2], 0.

For `CN(CC[S+]([O-])c1ccccc1)CC(O)COc1ccc2nc(O)ccc2c1` (stereo unspecified), the Activity in the assay listed under Canis familiaris [1] came to 2.3; in the assay listed under Canis familiaris [2], 0.

`CN(CCc1ccccn1)CC(O)COc1ccc2nc(O)ccc2c1` (stereo unspecified): the Activity in the assay listed under Canis familiaris [1] came out at 2.2; in the assay listed under Canis familiaris [2], 0.

As for `CN(Cc1ccccn1)CC(O)COc1ccc2nc(O)ccc2c1` (stereo unspecified), the Activity turned out to be 2.2 in the assay filed under Canis familiaris [1] and 0 in the assay filed under Canis familiaris [2].

For the compound `CN(Cc1ccc(Cl)cc1)CC(O)COc1ccc2nc(O)ccc2c1` (stereo unspecified), the Activity in the assay listed under Canis familiaris [1] was determined as 4; in the assay listed under Canis familiaris [2] it was 0.1.

Turning to `CCN(Cc1ccccc1)CC(O)COc1cc(F)c2nc(O)ccc2c1` (stereo unspecified), the results for the Activity in the assay filed under Canis familiaris [1] and in the assay filed under Canis familiaris [2] were 4.1 and 0, respectively.

For the compound `Cc1ccc(CN(C)CC(O)COc2ccc3nc(O)ccc3c2)cc1` (stereo unspecified), the results for the Activity in the assay filed under Canis familiaris [1] and in the assay filed under Canis familiaris [2] were 1.7 and 0, respectively.

For the compound `COc1ccc(CN(C)CC(O)COc2ccc3nc(O)ccc3c2)cc1` (stereo unspecified), the Activity in the assay listed under Canis familiaris [1] was found to be 2.8; in the assay listed under Canis familiaris [2] it was 0.2.

For `CCN(Cc1ccccc1)CC(O)COc1cc(C)c2nc(O)ccc2c1` (stereo unspecified), the figures for the Activity in the assay filed under Canis familiaris [1] and in the assay filed under Canis familiaris [2] were 0.8 and -0.4, respectively.

For the compound `Oc1ccc2cc(OCC(O)CNCc3cccs3)ccc2n1` (stereo unspecified), the Activity in the assay filed under Canis familiaris [1] is 3.1; in the assay listed under Canis familiaris [2], 0.8.

For `CCN(Cc1ccccc1)CC(O)COc1ccc2nc(O)ccc2c1` (stereo unspecified), the values for the Activity in the assay listed under Canis familiaris [1] and in the assay filed under Canis familiaris [2] were 4 and 0, respectively.

For the compound `CN(CCCN(C)c1ccccc1)CC(O)COc1ccc2nc(O)ccc2c1` (stereo unspecified), the Activity in the assay filed under Canis familiaris [1] was found to be 1.3; in the assay listed under Canis familiaris [2], 0.

For the compound `CN(Cc1ccccc1)CC(O)COc1ccc2c(c1)CCC(=O)N2` (stereo unspecified), the results for the Activity in the assay listed under Canis familiaris [1] and in the assay filed under Canis familiaris [2] were 0.1 and -0.2, respectively.

In the case of `CN(CCN(C)c1ccccc1)CC(O)COc1ccc2nc(O)ccc2c1` (stereo unspecified), the Activity is 5 in the assay listed under Canis familiaris [1] and 0 in the assay filed under Canis familiaris [2].

Regarding `COc1ccc(CNCC(O)COc2ccc3nc(O)ccc3c2)cc1` (stereo unspecified), the Activity was determined as 4.9 in the assay filed under Canis familiaris [1] and 0 in the assay listed under Canis familiaris [2].

With `COc1ccc(CCNCC(O)COc2ccc3nc(O)ccc3c2)cc1OC` (stereo unspecified), the results for the Activity in the assay listed under Canis familiaris [1] and in the assay listed under Canis familiaris [2] were 1.7 and -0.5, respectively.

For the compound `Oc1ccc2cc(OCC(O)CNCCc3ccccc3)ccc2n1` (stereo unspecified), the Activity in the assay listed under Canis familiaris [1] was determined as 1.5; in the assay listed under Canis familiaris [2], 0.

In the case of `CN(Cc1ccccc1)CC(O)COc1ccc2nc(O)c(C#N)cc2c1` (stereo unspecified), the Activity in the assay listed under Canis familiaris [1] was found to be 1.6; in the assay listed under Canis familiaris [2] it was 1.1.

As for `CN(CCS(=O)(=O)c1ccccc1)CC(O)COc1ccc2nc(O)ccc2c1` (stereo unspecified), the values for the Activity in the assay listed under Canis familiaris [1] and in the assay listed under Canis familiaris [2] were 2.1 and 0.1, respectively.

Consider `Oc1ccc2cc(OCC(O)CNCc3ccccc3)ccc2n1` (stereo unspecified), for which the Activity in the assay listed under Canis familiaris [1] is given as 2.2; in the assay filed under Canis familiaris [2] it was 0.

`COc1ccc(CNCC(O)COc2cccc3nc(O)ccc23)cc1OC` (stereo unspecified): the Activity in the assay filed under Canis familiaris [1] and in the assay filed under Canis familiaris [2] was 0 throughout.

As for `CN(CCSc1ccccc1)CC(O)COc1ccc2nc(O)ccc2c1` (stereo unspecified), the Activity in the assay filed under Canis familiaris [1] was 4.5; in the assay listed under Canis familiaris [2], -1.1.

For `CN(Cc1ccccc1)CC(O)COc1ccc2nc(O)ccc2c1` (stereo unspecified), the Activity in the assay filed under Canis familiaris [1] came out at 5.1; in the assay filed under Canis familiaris [2] it was 0.

As to `COc1cccc(CNCC(O)COc2ccc3nc(O)ccc3c2)c1` (stereo unspecified), the Activity was determined as 3.8 in the assay listed under Canis familiaris [1] and 0 in the assay filed under Canis familiaris [2].

Take `CCN(CCCc1ccccc1)CC(O)COc1ccc2nc(O)ccc2c1` (stereo unspecified): the Activity in the assay listed under Canis familiaris [1] is 3.2; in the assay listed under Canis familiaris [2], 0.2.

`COc1ccc(CNCC(O)COc2cc(C)c3nc(O)ccc3c2)cc1OC` (stereo unspecified): the Activity in the assay filed under Canis familiaris [1] is 0.5; in the assay filed under Canis familiaris [2], 0.

Consider `COc1ccc(CNCC(O)COc2ccc3[nH]c(=O)ccc3c2)cc1OC` (stereo unspecified) [TOBORINONE], for which the Activity in the assay listed under Canis familiaris [1] came to 5.2; in the assay filed under Canis familiaris [2], 0.
